These results are taken from ChEMBL document CHEMBL1148383, “Semisynthetic macrolide antibacterials derived from tylosin. Synthesis and structure-activity relationships of novel desmycosin analogues” (J Med Chem, 2004).

For series [1], the system named is Enterococcus faecalis. In words: Antibacterial activity against Enterococcus faecalis ATCC 29212. The series is classed as functional. Put shortly:
(§1)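 MICs were determined by broth microdilution following NCCLS guidelines. The test panel includes erythromycin-susceptible strains and erythromycin-resistant strains with constitutive or inducible MLSB phenotypes or with efflux resistance.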

The test system of series [2] is Staphylococcus aureus. In words: Antibacterial activity against Staphylococcus aureus ATCC 13709. The class given is functional. Put shortly:
as §1

Series [3] relates to Streptococcus pyogenes. In words: Antibacterial activity against Streptococcus pyogenes PSCB-0545. The series is classed as functional. The method, boiled down:
as §1

Series [4] deals with Staphylococcus aureus. In words: Antibacterial activity against Staphylococcus aureus PSCB-0331. The class given is functional. The method, boiled down:
as §1

The subject of series [5] is Streptococcus pyogenes. In words: Antibacterial activity against Streptococcus pyogenes PSCB-0543. The class given is functional. Put shortly: as §1
Series [6] concerns Streptococcus pneumoniae. In words: Antibacterial activity against Streptococcus pneumoniae PSCB-0541. The class given is functional. Put shortly:
as §1

Series [7] concerns Staphylococcus aureus. In words: Antibacterial activity against Staphylococcus aureus PSCB-0538. The series is classed as functional. Put shortly:
as §1

In series [8] the test system is Haemophilus influenzae. In words: Antibacterial activity against Haemophilus influenzae ATCC 49247. The series is classed as functional. Put shortly:
as §1

For series [9], the system named is Staphylococcus aureus. In words: Antibacterial activity against Staphylococcus aureus PSCB-0330. The series is classed as functional. The method, boiled down:
as §1

Series [10] has as its system Escherichia coli. In words: Antibacterial activity against Escherichia coli ATCC […]. The series is classed as functional. Put shortly: as §1
Series [11] can be described thus: Tmax in brain of mice at the oral dose of 50 mg/kg. The class given is ADME, organism-based. Also noted: dose 50 mg/kg, route oral. To be noted: mouse.
Series [12] can be described thus: Tmax in liver of mice at the oral dose of 50 mg/kg. Also noted: dose 50 mg/kg, route oral. The series is classed as ADME, organism-based. To be noted: mouse.
For series [13], the system named is Mus musculus. In words: T2 in lungs of mice at the oral dose of 50 mg/kg. The series is classed as ADME, organism-based, Lung. Set-up: dose 50 mg/kg, route oral. The following applies: in vivo.
The nature of series [14]: Cmax in spleen of mice at the oral dose of 50 mg/kg. The series is classed as ADME, organism-based. Set-up: dose 50 mg/kg, route oral. The following applies: mouse.
Series [15] deals with Mus musculus. In words: T2 in spleen of mice at the oral dose of 50 mg/kg. The class given is ADME, organism-based. Set-up: dose 50 mg/kg, route oral. To be noted: in vivo.
Series [16] concerns Mus musculus. In words: T2 in kidney of mice at the oral dose of 50 mg/kg. The series is classed as ADME, organism-based. Set-up: dose 50 mg/kg, route oral. To be noted: in vivo.
A short description of series [17]: Tmax in kidney of mice at the oral dose of 50 mg/kg. The series is classed as ADME, organism-based. Also noted: dose 50 mg/kg, route oral. The following applies: mouse.
The subject of series [18] is Mus musculus. In words: C2 in spleen of mice at the oral dose of 50 mg/kg. The series is classed as ADME, organism-based. To be noted: in vivo. Also noted: dose 50 mg/kg, route oral.
A short description of series [19]: Cmax in liver of mice at the oral dose of 50 mg/kg. The series is classed as ADME, organism-based. Also noted: dose 50 mg/kg, route oral. The following applies: mouse.
The subject of series [20] is Mus musculus. In words: C2 in lungs of mice at the oral dose of 50 mg/kg. To be noted: in vivo. Set-up: dose 50 mg/kg, route oral. The series is classed as ADME, organism-based, Lung.
Series [21] has as its system Mus musculus. In words: T2 in liver of mice at the oral dose of 50 mg/kg. The series is classed as ADME, organism-based. Set-up: dose 50 mg/kg, route oral. To be noted: in vivo.
Series [22] can be described thus: Tmax in lungs of mice at the oral dose of 50 mg/kg. The series is classed as ADME, organism-based, Lung. Also noted: dose 50 mg/kg, route oral. The following applies: mouse.
Series [23] has as its system Mus musculus. In words: C2 in kidney of mice at the oral dose of 50 mg/kg. The series is classed as ADME, organism-based. Also noted: dose 50 mg/kg, route oral. To be noted: in vivo.
For series [24], the system named is Mus musculus. In words: C2 in liver of mice at the oral dose of 50 mg/kg. The class given is ADME, organism-based. Set-up: dose 50 mg/kg, route oral. The following applies: in vivo.
The nature of series [25]: Tmax in spleen of mice at the oral dose of 50 mg/kg. The series is classed as ADME, organism-based. Also noted: dose 50 mg/kg, route oral. The following applies: mouse.
A short description of series [26]: Cmax in kidney of mice at the oral dose of 50 mg/kg. The class given is ADME, organism-based. Also noted: dose 50 mg/kg, route oral. To be noted: mouse.
The nature of series [27]: Cmax in lungs of mice at the oral dose of 50 mg/kg. Also noted: dose 50 mg/kg, route oral. The following applies: mouse. The class given is ADME, organism-based, Lung.

≈ marks a conversion by molar mass, not a printed value.

As for `CCOC(=O)/C=C/C[C@H]1C[C@@H](C)C(=O)/C=C/C(C)=C/[C@H](COC2OC(C)C(O)C(OC)C2OC)[C@@H](CC)OC(=O)C[C@@H](O)[C@H](C)[C@H]1OC1OC(C)C(O)C(N(C)C)C1O` (some centres not stated), the MIC came out at 1 µg/mL (≈ 1.19 µM) in series [1]; 0.5 µg/mL (≈ 0.594 µM) in [2]; 1 µg/mL (≈ 1.19 µM) in [3]; 0.25 µg/mL (≈ 0.297 µM) in [4]; 0.5 µg/mL (≈ 0.594 µM) in series [5]; 2 µg/mL (≈ 2.38 µM) in series [6]. Moreover, the MIC is 0.25 µg/mL (≈ 0.297 µM) in series [7], 4 µg/mL (≈ 4.75 µM) in [8], greater than 128 µg/mL in series [9] and greater than 128 µg/mL in series [10].
For `CC[C@H]1OC(=O)C[C@@H](O)[C@H](C)[C@@H](OC2OC(C)C(O)C(N(C)C)C2O)[C@@H](CC=O)C[C@@H](C)C(=O)CCC(C)C[C@@H]1COC1OC(C)C(O)C(OC)C1OC` (some centres not stated), the MIC was determined as 32 µg/mL (≈ 41.2 µM) in series [1]; 1 µg/mL (≈ 1.29 µM) in series [2]; 1 µg/mL (≈ 1.29 µM) in series [3]; 2 µg/mL (≈ 2.58 µM) in series [4]; 1 µg/mL (≈ 1.29 µM) in series [5]; 2 µg/mL (≈ 2.58 µM) in [6]. Besides, the MIC is 2 µg/mL (≈ 2.58 µM) in [7], 64 µg/mL (≈ 82.5 µM) in [8], 128 µg/mL (≈ 165 µM) in series [9] and 128 µg/mL (≈ 165 µM) in series [10].
Take `CC[C@H]1OC(=O)C[C@@H](O)[C@H](C)[C@@H](OC2OC(C)C(O)C(N(C)C)C2O)[C@@H](C/C=C/C(=O)O)C[C@@H](C)C(=O)/C=C/C(C)=C/[C@@H]1COC1OC(C)C(O)C(OC)C1OC` (some centres not stated): the MIC in [1] was greater than 128 µg/mL; in series [2] it was greater than 128 µg/mL; in [3] it was 128 µg/mL (≈ 157 µM); in series [4] it was greater than 128 µg/mL; in series [5] it was greater than 128 µg/mL; in [6], greater than 128 µg/mL. The MIC in [7] is greater than 128 µg/mL; in [8], 128 µg/mL (≈ 157 µM); in series [9] it was greater than 128 µg/mL; in series [10] it was greater than 128 µg/mL.
On to `CC[C@H]1O/C(O)=C/C(=O)[C@H](C)[C@@H](OC2OC(C)C(O)C(N(C)C)C2O)[C@@H](CC=O)C[C@@H](C)C(=O)/C=C/C(C)=C/[C@@H]1COC1OC(C)C(O)C(OC)C1OC` (some centres not stated), for which the MIC in series [1] stood at 8 µg/mL (≈ 10.4 µM); in series [2], 8 µg/mL (≈ 10.4 µM); in [3], 4 µg/mL (≈ 5.2 µM); in series [4] it was 32 µg/mL (≈ 41.6 µM); in series [5], 32 µg/mL (≈ 41.6 µM); in series [6], 8 µg/mL (≈ 10.4 µM). The MIC in series [7] was 16 µg/mL (≈ 20.8 µM); in [8], greater than 128 µg/mL; in series [9], greater than 128 µg/mL; in [10], greater than 128 µg/mL.
A word on the Tmax: it is the time from dosing to the highest level. As a reminder, the Cmax is the peak of the concentration-time curve. `CC[C@H]1OC(=O)C[C@@H](O)[C@H](C)[C@@H](OC2OC(C)C(O)C(N(C)C)C2O)[C@@H](C/C=C/C(C)=O)C[C@@H](C)C(=O)/C=C/C(C)=C/[C@@H]1COC1OC(C)C(O)C(OC)C1OC` (some centres not stated): the MIC is 1 µg/mL (≈ 1.23 µM) in series [1]; 0.25 µg/mL (≈ 0.308 µM) in series [2]; 0.5 µg/mL (≈ 0.616 µM) in series [3]; 0.5 µg/mL (≈ 0.616 µM) in series [4]; 0.5 µg/mL (≈ 0.616 µM) in [5]; 2 µg/mL (≈ 2.46 µM) in series [6]. Further, the MIC in series [7] came to 0.25 µg/mL (≈ 0.308 µM); in series [8], 4 µg/mL (≈ 4.93 µM); in series [9] it was 128 µg/mL (≈ 158 µM); in series [10], 128 µg/mL (≈ 158 µM). The Tmax in series [11] is 0 h; in series [12], 2 h; in series [17], 2 h; in [22], 2 h; in [25], 0.5 h. For the same molecule, the T2 in series [13] came to 0.5 h; in [15], 2 h; in series [16] it was 4 h; in series [21], 4 h. The Cmax came to 7970 ng/g in series [14], 33300 ng/g in series [19], 14300 ng/g in series [26] and 10400 ng/g in series [27]. Further, the C2 in [18] was 7 µg/g; in [20] it was 10.24 µg/g; in series [23], 4.58 µg/g; in series [24], 24.43 µg/g.
Take `CCOC(=O)/C=C/C[C@H]1C[C@@H](C)C(=O)/C=C/C(C)=C/[C@H](COC2OC(C)C(O)C(OC)C2OC)[C@@H](CC)OC(=O)C[C@@H](OC(=O)Cc2ccc([N+](=O)[O-])cc2)[C@H](C)[C@H]1OC1OC(C)C(O)C(N(C)C)C1O` (some centres not stated): the MIC is 2 µg/mL (≈ 1.99 µM) in series [1]; less than 0.25 µg/mL in series [2]; 0.5 µg/mL (≈ 0.497 µM) in series [3]; 0.5 µg/mL (≈ 0.497 µM) in series [4]; 2 µg/mL (≈ 1.99 µM) in [5]; 4 µg/mL (≈ 3.98 µM) in series [6]. The MIC is 0.25 µg/mL (≈ 0.249 µM) in series [7], 8 µg/mL (≈ 7.96 µM) in series [8], greater than 128 µg/mL in [9] and greater than 128 µg/mL in series [10].
`CC[C@H]1OC(=O)C[C@@H](O)[C@H](C)[C@@H](O[C@@H]2O[C@H](C)[C@@H](O[C@H]3C[C@@](C)(O)[C@@H](O)[C@H](C)O3)[C@H](N(C)C)[C@H]2O)[C@@H](CC=O)C[C@@H](C)C(=O)/C=C/C(C)=C/[C@@H]1CO[C@@H]1O[C@H](C)[C@@H](O)[C@@H](OC)[C@H]1OC` [TYLOSIN]: the MIC is 1 µg/mL (≈ 1.09 µM) in [1]; 1 µg/mL (≈ 1.09 µM) in [2]; 0.5 µg/mL (≈ 0.546 µM) in [3]; 1 µg/mL (≈ 1.09 µM) in series [4]; 1 µg/mL (≈ 1.09 µM) in [5]; 0.5 µg/mL (≈ 0.546 µM) in series [6]. The MIC in [7] is 0.5 µg/mL (≈ 0.546 µM); in [8] it was 8 µg/mL (≈ 8.73 µM); in series [9], greater than 128 µg/mL; in series [10], 64 µg/mL (≈ 69.9 µM).
